Source: ChEMBL document CHEMBL1143665, “Novel acyclic enediynes inhibit Cyclin A and Cdc25C expression and induce apoptosis phenomenon to show potent antitumor proliferation” (2007)
Activity calls are given as the source filed them. The rule behind the calls is not given here.

Legend:
OVCAR-3 = assay: Cytotoxicity against human OVCAR-3 cells; type: functional
K562 [1] = assay: Cell cycle arrest in human K562 cells by accumulation at G0/G1 phase cell at 50 uM after 24 hrs relative to control; type: functional
Summary of the method: (§1)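 K-562 cells (RPMI 1640, 10% fetal calf serum, 37 °C, 5% CO2) exposed 24 h, pelleted, fixed in ice-cold 70% ethanol 30 min, RNase A (1 mg/ml) 37 °C 30 min, propidium iodide stain 30 min at room temperature in the dark; DNA content of 10,000 events by flow cytometry; phase and sub-G1 percentages compared with untreated control.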

K562 [2] = assay: Cytotoxicity against human K562 cells; type: functional
Caspase-3 (Homo sapiens) [3] = biological target: T1, Caspase-3 (Homo sapiens) (UniProt P42574); assay: Increase in caspase 3 activation in human K562 cells at 50 uM relative to control; type: cell-based
T1 sequence (whole entry): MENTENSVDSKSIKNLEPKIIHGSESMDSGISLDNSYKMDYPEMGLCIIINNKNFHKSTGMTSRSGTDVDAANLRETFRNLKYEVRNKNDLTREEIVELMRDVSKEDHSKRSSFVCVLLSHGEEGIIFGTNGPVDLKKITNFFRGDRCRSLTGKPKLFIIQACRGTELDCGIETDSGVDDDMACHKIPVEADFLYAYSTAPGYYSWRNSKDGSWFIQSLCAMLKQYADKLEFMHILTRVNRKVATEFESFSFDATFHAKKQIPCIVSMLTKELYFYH
Summary of the method: (§2)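 K-562 cells treated 24 h, washed, lysed in 50 mM Tris-HCl pH 7.4, 1 mM EDTA, 10 mM EGTA, spun 18,000g 3 min; lysate (50 µg protein) incubated with 100 µM caspase-specific colorimetric substrate at 37 °C for 1 h; cleavage read as absorbance at 405 nm, expressed as fold of control.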

Caspase-9 (Homo sapiens) [4] = biological target: T2, Caspase-9 (Homo sapiens) (UniProt P55211); assay: Increase in caspase 9 activation in human K562 cells at 50 uM relative to control; type: cell-based; summary of the method: as §2
T2 sequence (whole entry): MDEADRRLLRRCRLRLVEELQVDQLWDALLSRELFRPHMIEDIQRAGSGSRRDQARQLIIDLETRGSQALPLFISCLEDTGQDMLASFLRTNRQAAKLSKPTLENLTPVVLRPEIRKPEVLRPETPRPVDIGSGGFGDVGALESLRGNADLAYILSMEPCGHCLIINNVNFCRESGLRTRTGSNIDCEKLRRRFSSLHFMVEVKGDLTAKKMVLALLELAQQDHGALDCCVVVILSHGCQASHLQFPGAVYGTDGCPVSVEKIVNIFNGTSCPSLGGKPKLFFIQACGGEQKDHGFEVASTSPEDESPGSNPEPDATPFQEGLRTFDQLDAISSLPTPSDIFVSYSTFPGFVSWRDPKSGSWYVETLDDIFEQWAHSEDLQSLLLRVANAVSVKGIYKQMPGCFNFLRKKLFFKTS

K562 [5] = assay: Induction of apoptosis in human K562 cells at 50 uM in presence of Z-DEVD-FMK; type: functional
Summary of the method: (§3)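 K-562 cells preincubated 1 h with caspase-3 (Z-DEVD-FMK), -8 (Z-IETD-FMK) or -9 (Z-LEHD-FMK) inhibitor, then exposed 24 h; cells fixed in 70% ethanol, RNase A (500 U/ml) 37 °C 15 min, propidium iodide 50 µg/ml in PBS; sub-G1 fraction by flow cytometry.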

LOX IMVI = assay: Cytotoxicity against human LOX IMVI cells; type: functional
K562 [6] = assay: Induction of apoptosis in human K562 cells at 50 uM in presence of Z-IETD-FMK; type: functional; summary of the method: as §3
DU-145 = assay: Cytotoxicity against human DU145 cells; type: functional
K562 [7] = assay: Induction of apoptosis in human K562 cells at 50 uM in presence of Z-LEHD-FMK; type: functional; summary of the method: as §3
Caspase-8 (Homo sapiens) [8] = biological target: Caspase-8 (Homo sapiens) (UniProt Q14790); assay: Increase in caspase 8 activation in human K562 cells at 25 uM relative to control; type: cell-based; summary of the method: as §2
MDA-MB-435 = assay: Cytotoxicity against human MDA-MB-435 cells; type: functional
K562 [9] = assay: Induction of apoptosis in human K562 cells assessed as accumulation at subG1 phase at 50 uM after 24 hrs relative to control; type: functional; summary of the method: as §1
K562 [10] = assay: Cell cycle arrest in human K562 cells by accumulation at S phase cell at 50 uM after 24 hrs relative to control; type: functional; summary of the method: as §1
SF-295 = assay: Cytotoxicity against human SF295 cells; type: functional
Caspase-8 (Homo sapiens) [11] = biological target: Caspase-8 (Homo sapiens) (UniProt Q14790); assay: Increase in caspase 8 activation in human K562 cells at 50 uM relative to control; type: cell-based; summary of the method: as §2
HCT-15 = assay: Cytotoxicity against human HCT15 cells; type: functional
Caspase-9 (Homo sapiens) [12] = biological target: T2, Caspase-9 (Homo sapiens); assay: Increase in caspase 9 activation in human K562 cells at 25 uM relative to control; type: cell-based; summary of the method: as §2
Caspase-3 (Homo sapiens) [13] = biological target: T1, Caspase-3 (Homo sapiens); assay: Increase in caspase 3 activation in human K562 cells at 25 uM relative to control; type: cell-based; summary of the method: as §2
K562 [14] = assay: Cell cycle arrest in human K562 cells by accumulation at G2/M phase cell at 50 uM after 24 hrs relative to control; type: functional; summary of the method: as §1
SR = assay: Cytotoxicity against human SR cells; type: functional
MDA-MB-231 = assay: Cytotoxicity against human MDA-MB-231 cells; type: functional
M14 = assay: Cytotoxicity against human M14 cells; type: functional
SK-OV-3 = assay: Cytotoxicity against human SKOV3 cells; type: functional
K562 [15] = assay: Effect on Cdk1 protein levels in human K562 cells at 25 uM; type: functional, cell-based
Summary of the method: (§4)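 Western blot of treated K-562 cells: lysis in Tris pH 7.5/1% NP-40/EDTA/NaCl with protease inhibitors on ice 30 min, spun 20,000g 30 min 4 °C; 50 µg lysate on 12% SDS-PAGE, PVDF transfer, probed with anti-Cdk1, -Cdk2, -Cyclin A, -Cyclin B1 or -Cdc25C; enhanced chemiluminescence detection.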

K562 [16] = assay: Effect on Cyclin B protein levels in human K562 cells at 25 uM; type: functional, cell-based; summary of the method: as §4
K562 [17] = assay: Decrease in Cyclin A protein levels in human K562 cells at 25 uM; type: functional, cell-based; summary of the method: as §4
K562 [18] = assay: Effect on Cyclin B protein levels in human K562 cells at 50 uM; type: functional, cell-based; summary of the method: as §4
K562 [19] = assay: Decrease in Cdc25C protein levels in human K562 cells at 25 uM; type: functional, cell-based; summary of the method: as §4
K562 [20] = assay: Decrease in Cdc25C protein levels in human K562 cells at 50 uM; type: functional, cell-based; summary of the method: as §4
K562 [21] = assay: Effect on Cdk2 protein levels in human K562 cells at 25 uM; type: functional, cell-based; summary of the method: as §4
K562 [22] = assay: Decrease in Cyclin A protein levels in human K562 cells at 50 uM; type: functional, cell-based; summary of the method: as §4
K562 [23] = assay: Effect on Cdk2 protein levels in human K562 cells at 50 uM; type: functional, cell-based; summary of the method: as §4
K562 [24] = assay: Effect on Cdk1 protein levels in human K562 cells at 50 uM; type: functional, cell-based; summary of the method: as §4

Caspase-8 (Homo sapiens), sequence (Q14790 217-374 limits assumed): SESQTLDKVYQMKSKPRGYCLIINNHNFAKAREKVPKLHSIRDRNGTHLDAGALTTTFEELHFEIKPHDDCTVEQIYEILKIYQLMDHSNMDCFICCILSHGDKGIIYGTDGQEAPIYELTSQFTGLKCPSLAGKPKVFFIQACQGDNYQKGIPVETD
Caspase-8 (Homo sapiens), sequence (Q14790 385-479 limits assumed): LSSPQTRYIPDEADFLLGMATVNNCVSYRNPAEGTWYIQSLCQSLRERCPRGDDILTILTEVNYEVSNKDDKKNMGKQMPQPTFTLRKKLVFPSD

| Structure (SMILES) | GI50 (OVCAR-3) | Activity (K562 [1]) | GI50 (K562 [2]) | GI50 (LOX IMVI) | GI50 (DU-145) | GI50 (MDA-MB-435) | Activity (K562 [9]) | Activity (K562 [10]) | GI50 (SF-295) | GI50 (HCT-15) | Activity (K562 [14]) | GI50 (SR) | also measured |
| --- | --- | --- | --- | --- | --- | --- | --- | --- | --- | --- | --- | --- | --- |
| OCCCCC#Cc1ccccc1C#Cc1ccc(O)cc1 | 14.8 µM | 25.6% | 20.4 µM | 13.6 µM | 16.8 µM | 16.1 µM | 23.56% | 39.5% | 16.2 µM | 14.1 µM | 34.9% |  | Fold change (Caspase-3 (Homo sapiens) [3]): 2.6; Fold change (Caspase-9 (Homo sapiens) [4]): 1.7; Activity (K562 [5]): 17%; Activity (K562 [6]): 19%; Activity (K562 [7]): 42%; Fold change (Caspase-8 (Homo sapiens) [8]): 1.2; Fold change (Caspase-8 (Homo sapiens) [11]): 1.8; Fold change (Caspase-9 (Homo sapiens) [12]): 1.5; Fold change (Caspase-3 (Homo sapiens) [13]): 1.4 |
| OCCCCC#Cc1ccccc1C#Cc1ccc(C(F)(F)F)cc1 | 17.8 µM | 36.9% | 18.2 µM | 17.1 µM | 15.8 µM | 16.3 µM | 5.36% | 38.3% | 19.1 µM | 12.5 µM | 24.8% | 0.6 µM |  |
| OCCCCC#Cc1ccccc1C#Cc1cccc(C(F)(F)F)c1 | 16.8 µM | 30.6% | 22.5 µM | 17.5 µM | 15.3 µM | 16.9 µM | 3.84% | 40% | 16.5 µM | 16.3 µM | 29.4% | 18.3 µM |  |
| COc1ccccc1C#Cc1ccccc1C#CCCCCO | 19.8 µM | 30.9% | 15.5 µM | 17.9 µM | 14.3 µM | 20.2 µM | 8.08% | 41.5% | 22.1 µM | 19.9 µM | 27.6% | 1 µM |  |
| OCCC#Cc1ccccc1C#Cc1ccccc1 |  |  | 11 µM |  | 12.5 µM |  |  |  | 28.1 µM |  |  |  | GI50 (MDA-MB-231): 3.41 µM; GI50 (M14): 16 µM; GI50 (SK-OV-3): 17.3 µM |
| OCCCCC#Cc1ccccc1C#Cc1ccccc1C(F)(F)F | 2.3 µM | 2.7% | 1.1 µM | 4.9 µM | 6.1 µM | 0.8 µM | 10.47% | 10.8% | 2.3 µM | 3.5 µM | 86.5% | 0.4 µM | Activity (K562 [15]): inactive; Activity (K562 [16]): inactive; Activity (K562 [17]): Active; Activity (K562 [18]): inactive; Activity (K562 [19]): Active; Activity (K562 [20]): Active; Activity (K562 [21]): inactive; Activity (K562 [22]): Active; Activity (K562 [23]): inactive; Activity (K562 [24]): inactive |
| CSc1ccccc1C#Cc1ccccc1C#CCCCCO | 14.7 µM | 19.8% | 6.1 µM | 5.8 µM | 4.7 µM | 3.9 µM | 9.23% | 24.6% | 1.5 µM | 3.8 µM | 55.7% | 3.5 µM |  |
